Measurements as given in ChEMBL document CHEMBL1132562, “Ajoene is an inhibitor and subversive substrate of human glutathione reductase and Trypanosoma cruzi trypanothione reductase: crystallographic, kinetic, and spectroscopic studies” (J Med Chem, 1999).

Experiments:
[1] = substrate: C=CCSS/C=C/C[S+]([O-])CC=C; test: (§1) Km value determined against human Glutathione reductase (GR) by oxidation of NADPH
Summary of the method: (§2)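 Recombinant human glutathione reductase in GR assay buffer (phosphate, 200 mM KCl, 1 mM EDTA, pH 6.9) at 25 °C with 150 μM NADPH and ajoene or DATS as substrate. NADPH consumption read at 340 nm. Where GSH is present, it is added to the mixture. Controls held NADPH and enzyme only (intrinsic oxidase activity).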

[2] = substrate: C=CCSS/C=C\C[S+]([O-])CC=C; test: as §1; summary of the method: as §2
[3] = substrate: C=CCSSSCC=C; test: as §1; summary of the method: as §2
[4] = substrate: C=CCSS/C=C/C[S+]([O-])CC=C; test: Kcat value determined against Trypanothione reductase (TR) by oxidation of NADPH; conditions: Trypanosoma cruzi
Summary of the method: (§3)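 T. cruzi trypanothione reductase, recombinant, with NADPH and ajoene as substrate in TR assay buffer (40 mM Hepes, 1 mM EDTA, pH 7.5) at 25 °C. NADPH oxidation followed as absorbance decrease at 340 nm. Controls held only NADPH and enzyme, giving the intrinsic oxidase activity.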

[5] = substrate: C=CCSS/C=C/C[S+]([O-])CC=C; test: (§4) Km value determined against Trypanothione reductase (TR); conditions: Trypanosoma cruzi; summary of the method: as §3
[6] = substrate: C=CCSS/C=C\C[S+]([O-])CC=C; test: as §4; conditions: Trypanosoma cruzi; summary of the method: as §3
[7] = substrate: C=CCSS/C=C\C[S+]([O-])CC=C; test: Km value determined against Trypanothione reductase (TR) by oxidation of NADPH; conditions: Trypanosoma cruzi

B1: Glutathione reductase, mitochondrial (Homo sapiens), P00390 (protein)
chain: MALLPRALSAGAGPSWRRAARAFRGFLLLLPEPAALTRALSRAMACRQEPQPQGPPPAAGAVASYDYLVIGGGSGGLASARRAAELGARAAVVESHKLGGTCVNVGCVPKKVMWNTAVHSEFMHDHADYGFPSCEGKFNWRVIKEKRDAYVSRLNAIYQNNLTKSHIEIIRGHAAFTSDPKPTIEVSGKKYTAPHILIATGGMPSTPHESQIPGASLGITSDGFFQLEELPGRSVIVGAGYIAVEMAGILSALGSKTSLMIRHDKVLRSFDSMISTNCTEELENAGVEVLKFSQVKEVKKTLSGLEVSMVTAVPGRLPVMTMIPDVDCLLWAIGRVPNTKDLSLNKLGIQTDDKGHIIVDEFQNTNVKGIYAVGDVCGKALLTPVAIAAGRKLAHRLFEYKEDSKLDYNNIPTVVFSHPPIGTVGLTEDEAIHKYGIENVKTYSTSFTPMYHAVTKRKTKCVMKMVCANKEEKVVGIHMQGLGCDEMLQGFAVAVKMGATKADFDNTVAIHPTSSEELVTLR
In the case of B1, the Km [1] is reported as 800 µM, the Km [2] is reported as 380 µM and the Km [3] is reported as 160 µM.

B2: Trypanothione reductase (Trypanosoma cruzi), P28593 (protein)
chain: MMSKIFDLVVIGAGSGGLEAAWNAATLYKKRVAVIDVQMVHGPPFFSALGGTCVNVGCVPKKLMVTGAQYMEHLRESAGFGWEFDRTTLRAEWKKLIAVKDEAVLNINKSYEEMFRDTEGLEFFLGWGSLESKNVVNVRESADPASAVKERLETENILLASGSWPHMPNIPGIEHCISSNEAFYLPEPPRRVLTVGGGFISVEFAGIFNAYKPKDGQVTLCYRGEMILRGFDHTLREELTKQLTANGIQILTKENPAKVELNADGSKSVTFESGKKMDFDLVMMAIGRSPRTKDLQLQNAGVMIKNGGVQVDEYSRTNVSNIYAIGDVTNRVMLTPVAINEAAALVDTVFGTNPRKTDHTRVASAVFSIPPIGTCGLIEEVASKRYEVVAVYLSSFTPLMHNISGSKYKTFVAKIITNHSDGTVLGVHLLGDNAPEIIQGVGICLKLNAKISDFYNTIGVHPTSAEELCSMRTPSYYYVKGEKMEKPSEASL
For B2, the Km [4] was > 2000 µM, the Km [5] was > 2000 µM and the Km [6] was ≥ 2000 µM. For the same protein, the Km [7] was > 2000 µM.
